Reference: ChEMBL document CHEMBL1629434, “Cholesterol-based α-phenyl-N-tert-butyl nitrone derivatives as antioxidants against light-induced retinal degeneration” (Bioorg Med Chem Lett, 2010)
Active and inactive are the calls of the source. No cut-off for these calls is given here.

How the values were obtained:
Rattus norvegicus [1] = species on record: Rattus norvegicus; test: Protection against light-induced photoreceptor degradation in albino rat retina exposed to bright fluorescent light assessed as reduction in ONL thickness on superior side at 1 mM, intravitreally after 24 hrs; type: functional, organism-based
How it was run: (§1)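 Albino rats got a 2 µL intravitreal injection 18 h before 24 h exposure to bright fluorescent light. Compounds insoluble in PBS 1× at 1 mM were given in DMSO 2%; PBS-soluble ones were given in PBS 1×. Untreated-unexposed and DMSO 2% groups served as controls.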

[2] = Solubility of the compound at 1 mM in PBS; type: physicochemical; details: buffer, 1000 µM
[3] = Solubility of the compound at 1 mM in 2% DMSO; type: physicochemical; details: 1000 µM
Rattus norvegicus [4] = species on record: Rattus norvegicus; test: Protection against light-induced photoreceptor degradation in albino rat retina exposed to 12 hrs dark and 12 hrs light assessed as reduction in ONL thickness on inferior side at 9 mM, intravitreally after 24 hrs; type: functional, organism-based; how it was run: as §1
Rattus norvegicus [5] = species on record: Rattus norvegicus; test: Protection against light-induced photoreceptor degradation in albino rat retina exposed to 12 hrs dark and 12 hrs light assessed as reduction in ONL thickness on superior side at 9 mM, intravitreally after 24 hrs; type: functional, organism-based; how it was run: as §1
Rattus norvegicus [6] = species on record: Rattus norvegicus; test: Protection against light-induced photoreceptor degradation in albino rat retina exposed to 12 hrs dark and 12 hrs light assessed as reduction in ONL thickness at 1 mM, intravitreally after 24 hrs; type: functional, organism-based; how it was run: as §1
[7] = Half life in albino rat retina; type: ADME, tissue-based

Q: What does the source list for `CC(C)CCC[C@@H](C)[C@H]1CC[C@H]2[C@@H]3CC=C4C[C@@H](OCCC(=O)NCC(C)(C)/[N+]([O-])=C/c5ccc(CNC(=O)[C@@H](O)[C@H](O)[C@H](O[C@@H]6O[C@H](CO)[C@H](O)[C@H](O)[C@H]6O)[C@@H](O)CO)cc5)CC[C@]4(C)[C@H]3CC[C@]12C`?
A: Activity (Rattus norvegicus [1]): inactive; solubility [2]: Insoluble; solubility [3]: soluble

Q: What does the source list for `CC(C)(C)/[N+]([O-])=C/c1ccccc1`?
A: Activity (Rattus norvegicus [4]): Active; Activity (Rattus norvegicus [5]): Active; Activity (Rattus norvegicus [6]): inactive; half-life [7]: 2 h

Q: Which results are given for `CC(C)CCC[C@@H](C)[C@H]1CC[C@H]2[C@@H]3CC=C4C[C@@H](OCCC(=O)NCc5ccc(/C=[N+](\[O-])C(C)(C)CNC(=O)[C@@H](O)[C@H](O)[C@H](O[C@@H]6O[C@H](CO)[C@H](O)[C@H](O)[C@H]6O)[C@@H](O)CO)cc5)CC[C@]4(C)[C@H]3CC[C@]12C`?
A: Activity (Rattus norvegicus [1]): Active; solubility [2]: Insoluble; solubility [3]: soluble
